ChEMBL document CHEMBL2407028, “Discovery of novel oxazolidinedione derivatives as potent and selective mineralocorticoid receptor antagonists” (Bioorg Med Chem Lett, 2013)

What was measured:
Rattus norvegicus [1] = test: Volume of distribution at steady state in rat at 1 mg/kg, iv and 1 mg/lg, po; type: ADME, organism-based; set-up: dose 1 mg/kg, route oral; details: in vivo
Procedure, shortened: (§1)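 Rats dosed at 1 mg/kg iv (n = 2) or 1 mg/kg po (n = 3), formulated at 1 mg/mL in PEG 200:water (70:30). Blood concentrations measured by LC/MS/MS after protein precipitation with acetonitrile.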

Rattus norvegicus [2] = test: Dose normalized AUC in rat at 1 mg/kg, iv; type: ADME, organism-based; set-up: dose 1 mg/kg, route intravenous; details: in vivo; procedure, shortened: as §1
Rattus norvegicus [3] = test: Dose normalized AUC in rat at 1 mg/kg, po; type: ADME, organism-based; set-up: dose 1 mg/kg, route oral; details: in vivo; procedure, shortened: as §1
[4] = target: T1, Mineralocorticoid receptor (Homo sapiens, UniProt P08235); test: Antagonist activity at human mineralocorticoid receptor assessed as inhibition of binding to coactivator peptide by NH Pro assay
T1 sequence (P08235 whole entry): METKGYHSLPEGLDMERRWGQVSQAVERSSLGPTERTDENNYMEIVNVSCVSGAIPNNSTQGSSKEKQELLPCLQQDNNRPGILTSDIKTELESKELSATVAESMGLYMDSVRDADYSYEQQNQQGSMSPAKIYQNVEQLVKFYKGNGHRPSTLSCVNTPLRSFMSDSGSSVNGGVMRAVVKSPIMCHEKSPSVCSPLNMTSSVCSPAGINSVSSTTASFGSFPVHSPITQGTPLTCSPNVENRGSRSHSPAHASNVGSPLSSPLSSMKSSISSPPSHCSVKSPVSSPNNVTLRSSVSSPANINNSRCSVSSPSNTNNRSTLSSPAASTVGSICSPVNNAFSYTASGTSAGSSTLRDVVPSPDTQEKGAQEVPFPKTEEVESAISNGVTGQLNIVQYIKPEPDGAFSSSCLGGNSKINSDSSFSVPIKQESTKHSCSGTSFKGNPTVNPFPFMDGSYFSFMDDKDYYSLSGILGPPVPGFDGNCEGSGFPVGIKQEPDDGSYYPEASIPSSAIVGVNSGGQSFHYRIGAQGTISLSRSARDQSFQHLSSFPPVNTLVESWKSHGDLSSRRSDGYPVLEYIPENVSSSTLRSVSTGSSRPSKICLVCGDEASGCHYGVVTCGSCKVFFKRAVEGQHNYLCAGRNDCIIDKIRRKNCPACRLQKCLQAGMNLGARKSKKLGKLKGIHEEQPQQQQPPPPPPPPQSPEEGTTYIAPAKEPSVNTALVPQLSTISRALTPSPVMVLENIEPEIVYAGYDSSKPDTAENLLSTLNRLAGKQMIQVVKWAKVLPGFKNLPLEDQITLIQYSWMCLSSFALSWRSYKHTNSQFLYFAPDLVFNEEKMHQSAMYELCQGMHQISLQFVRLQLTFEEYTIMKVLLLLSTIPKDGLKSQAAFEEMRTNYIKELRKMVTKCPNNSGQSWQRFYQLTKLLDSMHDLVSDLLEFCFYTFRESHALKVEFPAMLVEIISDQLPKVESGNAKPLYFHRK

[5] = Cmax in rat at 1 mg/kg, iv and 1 mg/lg, po; type: ADME, organism-based; set-up: dose 1 mg/kg, route oral; details: in vivo; procedure, shortened: as §1
[6] = Half life in rat at 1 mg/kg, iv and 1 mg/lg, po; type: ADME, organism-based; set-up: dose 1 mg/kg, route oral; details: in vivo; procedure, shortened: as §1
[7] = Oral bioavailability in rat at 1 mg/kg; type: ADME, organism-based; details: in vivo; procedure, shortened: as §1
Estrogen receptor [8] = target: T2, Estrogen receptor (Homo sapiens, UniProt P03372); test: Antagonist activity at estrogen receptor alpha (unknown origin) by NH Pro assay
T2 sequence (P03372 whole entry): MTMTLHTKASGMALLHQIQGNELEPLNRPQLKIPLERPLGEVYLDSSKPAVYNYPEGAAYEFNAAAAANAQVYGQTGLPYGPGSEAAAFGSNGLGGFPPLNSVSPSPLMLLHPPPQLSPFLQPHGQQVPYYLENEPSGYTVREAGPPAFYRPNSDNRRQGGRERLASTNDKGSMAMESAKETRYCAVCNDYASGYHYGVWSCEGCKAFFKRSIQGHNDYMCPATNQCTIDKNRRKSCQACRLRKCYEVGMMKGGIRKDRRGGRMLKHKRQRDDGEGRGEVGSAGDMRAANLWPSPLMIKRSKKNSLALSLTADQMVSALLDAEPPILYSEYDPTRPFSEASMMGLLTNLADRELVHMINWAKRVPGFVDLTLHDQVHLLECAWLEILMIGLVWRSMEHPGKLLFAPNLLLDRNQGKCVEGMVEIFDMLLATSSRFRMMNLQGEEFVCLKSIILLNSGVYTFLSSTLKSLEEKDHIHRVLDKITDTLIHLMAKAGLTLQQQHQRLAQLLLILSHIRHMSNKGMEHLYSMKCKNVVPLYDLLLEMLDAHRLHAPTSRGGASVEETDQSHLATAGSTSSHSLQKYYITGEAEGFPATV

Estrogen receptor [9] = target: T2, Estrogen receptor; test: Agonist activity at estrogen receptor alpha (unknown origin) by NH Pro assay
Glucocorticoid receptor [10] = target: T3, Glucocorticoid receptor (Homo sapiens, UniProt P04150); test: Agonist activity at glucocorticoid receptor (unknown origin) by NH Pro assay
T3 sequence (P04150 whole entry): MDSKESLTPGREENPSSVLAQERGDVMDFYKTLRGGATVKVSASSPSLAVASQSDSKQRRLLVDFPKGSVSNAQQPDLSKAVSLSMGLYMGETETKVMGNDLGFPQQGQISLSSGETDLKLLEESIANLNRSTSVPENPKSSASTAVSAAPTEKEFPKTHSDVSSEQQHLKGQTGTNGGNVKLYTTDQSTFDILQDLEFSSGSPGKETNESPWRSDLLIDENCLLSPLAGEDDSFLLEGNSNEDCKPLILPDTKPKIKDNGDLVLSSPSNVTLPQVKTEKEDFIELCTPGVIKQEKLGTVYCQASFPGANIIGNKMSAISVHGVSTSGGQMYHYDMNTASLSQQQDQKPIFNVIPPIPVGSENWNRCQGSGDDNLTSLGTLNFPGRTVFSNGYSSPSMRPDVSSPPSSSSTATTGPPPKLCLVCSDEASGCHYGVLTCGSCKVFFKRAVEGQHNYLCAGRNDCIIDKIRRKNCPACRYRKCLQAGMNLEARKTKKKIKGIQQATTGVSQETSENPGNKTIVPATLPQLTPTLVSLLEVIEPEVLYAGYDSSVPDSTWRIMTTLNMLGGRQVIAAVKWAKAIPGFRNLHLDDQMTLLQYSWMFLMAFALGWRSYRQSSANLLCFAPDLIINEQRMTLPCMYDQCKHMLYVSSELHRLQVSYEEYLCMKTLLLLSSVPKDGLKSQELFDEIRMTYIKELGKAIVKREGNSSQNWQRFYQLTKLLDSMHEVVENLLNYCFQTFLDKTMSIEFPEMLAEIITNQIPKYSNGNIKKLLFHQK

Glucocorticoid receptor [11] = target: T3, Glucocorticoid receptor; test: Antagonist activity at glucocorticoid receptor (unknown origin) by NH Pro assay

Structure (SMILES)	Vdss (Rattus norvegicus [1]) [L/kg]	AUC/dose (Rattus norvegicus [2]) [µM·kg·h/mg]	AUC/dose (Rattus norvegicus [3]) [µM·kg·h/mg]	IC50 [4] [µM]	Cmax [5] [nM]	half-life [6] [h]	bioavailability [7] [%]	IC50 (Estrogen receptor [8]) [µM]	EC50 (Estrogen receptor [9]) [µM]	EC50 (Glucocorticoid receptor [10]) [µM]	IC50 (Glucocorticoid receptor [11]) [µM]
COc1cc(CNC(=O)[C@@]2(Cc3ccccc3)OC(=O)N([C@H](C)c3ccccc3)C2=O)cc(OC)c1	2.8	0.75	0.05	0.054	60	1.2	7				
COC(=O)[C@@H]1CC2=CC(=O)CC[C@]2(C)[C@@]23O[C@@H]2C[C@@]2(C)[C@@H](CC[C@@]24CCC(=O)O4)[C@H]13 [EPLERENONE]								> 20	> 20		
CC(=O)S[C@@H]1CC2=CC(=O)CC[C@]2(C)[C@H]2CC[C@@]3(C)[C@@H](CC[C@@]34CCC(=O)O4)[C@H]12 [SPIRONOLACTONE]								> 20	> 20	> 20	4.1
